SMILES strings stand for the structures. Activity calls are given as the source filed them. The rule behind the calls is not given here.

The term IC50 denotes the concentration needed to halve the response being measured. High values mean weaker potency in that assay, low ones greater potency in that assay. As a reminder, the inhibition is the drop in the measured response relative to a control, in per cent.

In experiment [1] the target is ALK tyrosine kinase receptor (Homo sapiens) (UniProt Q9UM73). Put plainly: Inhibition of ALK (unknown origin) assessed as remaining activity at 10 uM by ATP-competition binding assay relative to control.
Experiment [2] concerns the target Serine/threonine-protein kinase MARK2 (Homo sapiens, UniProt Q7KZI7). The experiment can be described thus: Inhibition of MARK2 in human HeLa cells lysate pre incubated for 15 mins followed by ADP acyl phosphate probe addition and measured after 10 mins by LC-MS/MS analysis. The class given is subcellular.
Experiment [3] concerns the target Serine/threonine-protein kinase PLK1 (Homo sapiens, UniProt P53350). The experiment can be described thus: Inhibition of PLK1 splice variant in human HeLa cells lysate pre incubated for 15 mins followed by ADP acyl phosphate probe addition and measured after 10 mins by LC-MS/MS analysis. The format is subcellular.
For experiment [4], the target named is Dual specificity protein kinase CLK3 (Homo sapiens, UniProt P49761). Put plainly: Inhibition of CLK3 in human HeLa cells lysate at 50 uM pre incubated for 15 mins followed by ADP acyl phosphate probe addition and measured after 10 mins by LC-MS/MS analysis relative to control. The class given is subcellular. The settings on record: time 25.0 min.
The target in experiment [5] is Cyclin-dependent kinase 16 (Homo sapiens, UniProt Q00536). Put plainly: Inhibition of PCTAIRE1 in human HeLa cells lysate at 2 uM pre incubated for 15 mins followed by ADP acyl phosphate probe addition and measured after 10 mins by LC-MS/MS analysis relative to control. The settings on record: time 25.0 min. The format is subcellular.
For experiment [6], the target named is T1, Aurora kinase A (Homo sapiens) (UniProt O14965).
T1 sequence (whole entry): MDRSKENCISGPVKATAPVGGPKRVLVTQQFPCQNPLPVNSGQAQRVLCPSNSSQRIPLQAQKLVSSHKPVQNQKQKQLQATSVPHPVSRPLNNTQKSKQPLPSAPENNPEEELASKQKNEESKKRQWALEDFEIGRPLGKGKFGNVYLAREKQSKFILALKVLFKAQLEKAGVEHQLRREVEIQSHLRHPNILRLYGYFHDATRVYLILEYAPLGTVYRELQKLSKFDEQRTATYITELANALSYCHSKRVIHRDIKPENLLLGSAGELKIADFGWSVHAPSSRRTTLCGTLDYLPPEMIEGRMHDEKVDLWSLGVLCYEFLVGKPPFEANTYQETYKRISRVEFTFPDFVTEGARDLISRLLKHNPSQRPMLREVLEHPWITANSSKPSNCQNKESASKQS
Put plainly: Inhibition of AurA in human HeLa cells lysate at 50 uM pre incubated for 15 mins followed by ATP acyl phosphate probe addition and measured after 10 mins by LC-MS/MS analysis relative to control. The format is subcellular. To be noted: time 25.0 min. In outline: (§1)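 KiNativ-type profiling in HeLa lysate (5 mg/mL total protein). Lysate preincubated 15 min with inhibitor at 50, 10, 2, 0.8 or 0 μM, then ATP or ADP acylphosphate probe added (5 μM final) for 10 min. Reaction stopped with urea and analysed by targeted MS, using up to four fragment ions per kinase peptide-probe conjugate. % inhibition calculated against untreated lysate. Duplicate reactions.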

In experiment [7] the target is T2, Serine/threonine-protein kinase A-Raf (Homo sapiens) (UniProt P10398).
T2 sequence (whole entry): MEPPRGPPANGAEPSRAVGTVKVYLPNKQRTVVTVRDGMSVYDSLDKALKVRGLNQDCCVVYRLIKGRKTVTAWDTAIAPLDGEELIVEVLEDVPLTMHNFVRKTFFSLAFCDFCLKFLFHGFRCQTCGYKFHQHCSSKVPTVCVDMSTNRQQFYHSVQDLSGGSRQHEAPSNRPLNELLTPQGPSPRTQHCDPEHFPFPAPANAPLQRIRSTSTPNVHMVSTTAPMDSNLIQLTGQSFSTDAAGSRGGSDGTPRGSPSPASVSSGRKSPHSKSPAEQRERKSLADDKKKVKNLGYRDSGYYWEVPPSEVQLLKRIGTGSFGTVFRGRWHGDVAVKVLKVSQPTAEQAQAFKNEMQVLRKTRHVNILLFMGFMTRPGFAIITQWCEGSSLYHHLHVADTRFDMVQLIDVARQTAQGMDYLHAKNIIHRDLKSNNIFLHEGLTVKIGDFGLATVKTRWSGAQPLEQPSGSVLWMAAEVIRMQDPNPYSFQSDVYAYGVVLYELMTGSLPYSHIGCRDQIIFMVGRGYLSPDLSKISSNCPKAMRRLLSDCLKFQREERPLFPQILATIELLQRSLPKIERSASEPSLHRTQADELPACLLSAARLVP
The experiment can be described thus: Inhibition of ARAF in human HeLa cells lysate at 10 uM pre incubated for 15 mins followed by ATP acyl phosphate probe addition and measured after 10 mins by LC-MS/MS analysis relative to control. The class given is subcellular. To be noted: time 25.0 min. In outline: as §1

Experiment [8] deals with T3, Mitogen-activated protein kinase kinase kinase 7 (Homo sapiens) (UniProt O43318).
T3 sequence (whole entry): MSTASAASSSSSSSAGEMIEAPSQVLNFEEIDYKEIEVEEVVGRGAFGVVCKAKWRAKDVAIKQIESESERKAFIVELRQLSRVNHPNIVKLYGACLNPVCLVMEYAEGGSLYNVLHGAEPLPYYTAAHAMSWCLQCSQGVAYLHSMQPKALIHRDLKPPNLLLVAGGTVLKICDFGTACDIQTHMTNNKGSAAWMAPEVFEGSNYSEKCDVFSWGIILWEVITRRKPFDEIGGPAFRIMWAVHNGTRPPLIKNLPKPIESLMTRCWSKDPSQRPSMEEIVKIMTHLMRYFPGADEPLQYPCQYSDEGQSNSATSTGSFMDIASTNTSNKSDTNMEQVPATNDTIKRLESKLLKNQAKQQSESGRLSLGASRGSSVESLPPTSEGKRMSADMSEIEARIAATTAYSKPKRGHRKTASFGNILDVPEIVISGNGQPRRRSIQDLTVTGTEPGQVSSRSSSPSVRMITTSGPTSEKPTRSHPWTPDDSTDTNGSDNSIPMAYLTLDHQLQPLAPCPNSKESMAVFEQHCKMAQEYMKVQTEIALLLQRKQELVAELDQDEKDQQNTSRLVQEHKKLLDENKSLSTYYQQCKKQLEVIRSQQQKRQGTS
The experiment can be described thus: Inhibition of TAK1 in human HeLa cells lysate at 2 uM pre incubated for 15 mins followed by ATP acyl phosphate probe addition and measured after 10 mins by LC-MS/MS analysis relative to control. The format is subcellular. The settings on record: time 25.0 min.

Experiment [9] is described as follows: Inhibition of KHS1/2 in human HeLa cells lysate at 2 uM pre incubated for 15 mins followed by ATP acyl phosphate probe addition and measured after 10 mins by LC-MS/MS analysis relative to control. To be noted: 25 min, condition cancer.
In experiment [10] the target is Serine/threonine-protein kinase SMG1 (Homo sapiens, UniProt Q96Q15). The experiment can be described thus: Inhibition of SMG1 in human HeLa cells lysate at 2 uM pre incubated for 15 mins followed by ATP acyl phosphate probe addition and measured after 10 mins by LC-MS/MS analysis relative to control. The class given is subcellular. The settings on record: time 25.0 min.

The test system of the next experiment is Mus musculus. Put plainly: Antiangiogenic activity in C57Bl/6 mouse implanted with matrigel assessed as reduction in bFGF-induced angiogenesis at 50 mg/kg, ip for 6 days by Masson's trichrome staining based assay. The format is functional, organism-based. To be noted: time 6.0 day. A digest of the protocol:
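Mice were implanted with Matrigel containing 400 ng/mL bFGF. From the next day they received drug or vehicle for 6 days. Plugs were then harvested, sectioned and stained with Masson's trichrome; hemoglobin content of the plugs was also measured. n = 6 mice, 9 slices.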

Chain of Dual specificity protein kinase CLK3 (P49761 whole entry, looked up): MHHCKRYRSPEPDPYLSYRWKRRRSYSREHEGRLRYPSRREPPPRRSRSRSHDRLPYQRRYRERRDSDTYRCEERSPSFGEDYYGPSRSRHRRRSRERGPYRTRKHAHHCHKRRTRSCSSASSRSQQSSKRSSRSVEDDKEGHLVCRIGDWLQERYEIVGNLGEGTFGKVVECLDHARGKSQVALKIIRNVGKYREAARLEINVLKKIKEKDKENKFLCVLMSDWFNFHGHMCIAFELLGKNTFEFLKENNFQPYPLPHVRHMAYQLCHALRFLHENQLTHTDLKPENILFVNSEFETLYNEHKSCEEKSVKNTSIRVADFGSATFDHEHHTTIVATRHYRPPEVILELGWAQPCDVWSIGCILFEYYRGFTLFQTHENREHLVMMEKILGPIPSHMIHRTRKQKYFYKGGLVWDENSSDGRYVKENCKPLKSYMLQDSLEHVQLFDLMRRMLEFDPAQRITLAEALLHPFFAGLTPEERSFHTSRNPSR
Chain of Serine/threonine-protein kinase PLK1 (P53350 2-603 limits assumed, stated change not applied): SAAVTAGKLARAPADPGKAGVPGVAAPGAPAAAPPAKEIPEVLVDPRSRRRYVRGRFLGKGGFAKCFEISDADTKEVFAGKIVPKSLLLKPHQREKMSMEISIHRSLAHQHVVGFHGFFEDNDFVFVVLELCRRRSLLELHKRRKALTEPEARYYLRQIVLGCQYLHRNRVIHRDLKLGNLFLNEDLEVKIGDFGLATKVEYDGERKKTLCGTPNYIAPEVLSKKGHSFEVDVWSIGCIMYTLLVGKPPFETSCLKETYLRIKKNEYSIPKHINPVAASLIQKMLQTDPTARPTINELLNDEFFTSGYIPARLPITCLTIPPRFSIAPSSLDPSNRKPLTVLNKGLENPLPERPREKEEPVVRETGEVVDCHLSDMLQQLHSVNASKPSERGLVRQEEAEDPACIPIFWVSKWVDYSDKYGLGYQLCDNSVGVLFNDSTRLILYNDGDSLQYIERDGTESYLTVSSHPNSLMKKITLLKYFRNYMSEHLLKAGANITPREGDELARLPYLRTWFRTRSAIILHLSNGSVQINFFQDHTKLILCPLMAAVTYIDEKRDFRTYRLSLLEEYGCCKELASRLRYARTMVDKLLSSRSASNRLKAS
Chain of Serine/threonine-protein kinase MARK2 (Q7KZI7 whole entry, canonical isoform): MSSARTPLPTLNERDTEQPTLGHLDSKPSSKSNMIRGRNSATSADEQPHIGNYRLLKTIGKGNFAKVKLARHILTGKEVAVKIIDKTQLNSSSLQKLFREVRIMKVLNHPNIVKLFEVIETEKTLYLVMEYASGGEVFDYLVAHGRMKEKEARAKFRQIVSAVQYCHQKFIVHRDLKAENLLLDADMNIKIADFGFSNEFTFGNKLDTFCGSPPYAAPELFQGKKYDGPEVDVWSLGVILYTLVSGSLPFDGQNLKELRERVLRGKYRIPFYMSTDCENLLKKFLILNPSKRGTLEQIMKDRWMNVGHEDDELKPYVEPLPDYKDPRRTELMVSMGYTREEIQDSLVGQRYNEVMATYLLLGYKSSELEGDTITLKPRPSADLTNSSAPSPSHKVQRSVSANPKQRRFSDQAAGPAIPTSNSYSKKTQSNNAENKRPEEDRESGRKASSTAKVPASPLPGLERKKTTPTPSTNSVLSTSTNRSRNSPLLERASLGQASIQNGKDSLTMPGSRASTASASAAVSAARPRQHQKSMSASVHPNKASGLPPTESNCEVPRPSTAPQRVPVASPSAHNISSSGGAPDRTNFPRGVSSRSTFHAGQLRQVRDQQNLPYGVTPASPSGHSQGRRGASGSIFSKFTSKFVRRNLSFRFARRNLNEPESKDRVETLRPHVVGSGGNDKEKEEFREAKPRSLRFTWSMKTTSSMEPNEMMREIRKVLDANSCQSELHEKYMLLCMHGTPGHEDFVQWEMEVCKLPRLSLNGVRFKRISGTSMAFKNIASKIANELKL
Chain of ALK tyrosine kinase receptor (Homo sapiens) (Q9UM73 19-1620 limits assumed): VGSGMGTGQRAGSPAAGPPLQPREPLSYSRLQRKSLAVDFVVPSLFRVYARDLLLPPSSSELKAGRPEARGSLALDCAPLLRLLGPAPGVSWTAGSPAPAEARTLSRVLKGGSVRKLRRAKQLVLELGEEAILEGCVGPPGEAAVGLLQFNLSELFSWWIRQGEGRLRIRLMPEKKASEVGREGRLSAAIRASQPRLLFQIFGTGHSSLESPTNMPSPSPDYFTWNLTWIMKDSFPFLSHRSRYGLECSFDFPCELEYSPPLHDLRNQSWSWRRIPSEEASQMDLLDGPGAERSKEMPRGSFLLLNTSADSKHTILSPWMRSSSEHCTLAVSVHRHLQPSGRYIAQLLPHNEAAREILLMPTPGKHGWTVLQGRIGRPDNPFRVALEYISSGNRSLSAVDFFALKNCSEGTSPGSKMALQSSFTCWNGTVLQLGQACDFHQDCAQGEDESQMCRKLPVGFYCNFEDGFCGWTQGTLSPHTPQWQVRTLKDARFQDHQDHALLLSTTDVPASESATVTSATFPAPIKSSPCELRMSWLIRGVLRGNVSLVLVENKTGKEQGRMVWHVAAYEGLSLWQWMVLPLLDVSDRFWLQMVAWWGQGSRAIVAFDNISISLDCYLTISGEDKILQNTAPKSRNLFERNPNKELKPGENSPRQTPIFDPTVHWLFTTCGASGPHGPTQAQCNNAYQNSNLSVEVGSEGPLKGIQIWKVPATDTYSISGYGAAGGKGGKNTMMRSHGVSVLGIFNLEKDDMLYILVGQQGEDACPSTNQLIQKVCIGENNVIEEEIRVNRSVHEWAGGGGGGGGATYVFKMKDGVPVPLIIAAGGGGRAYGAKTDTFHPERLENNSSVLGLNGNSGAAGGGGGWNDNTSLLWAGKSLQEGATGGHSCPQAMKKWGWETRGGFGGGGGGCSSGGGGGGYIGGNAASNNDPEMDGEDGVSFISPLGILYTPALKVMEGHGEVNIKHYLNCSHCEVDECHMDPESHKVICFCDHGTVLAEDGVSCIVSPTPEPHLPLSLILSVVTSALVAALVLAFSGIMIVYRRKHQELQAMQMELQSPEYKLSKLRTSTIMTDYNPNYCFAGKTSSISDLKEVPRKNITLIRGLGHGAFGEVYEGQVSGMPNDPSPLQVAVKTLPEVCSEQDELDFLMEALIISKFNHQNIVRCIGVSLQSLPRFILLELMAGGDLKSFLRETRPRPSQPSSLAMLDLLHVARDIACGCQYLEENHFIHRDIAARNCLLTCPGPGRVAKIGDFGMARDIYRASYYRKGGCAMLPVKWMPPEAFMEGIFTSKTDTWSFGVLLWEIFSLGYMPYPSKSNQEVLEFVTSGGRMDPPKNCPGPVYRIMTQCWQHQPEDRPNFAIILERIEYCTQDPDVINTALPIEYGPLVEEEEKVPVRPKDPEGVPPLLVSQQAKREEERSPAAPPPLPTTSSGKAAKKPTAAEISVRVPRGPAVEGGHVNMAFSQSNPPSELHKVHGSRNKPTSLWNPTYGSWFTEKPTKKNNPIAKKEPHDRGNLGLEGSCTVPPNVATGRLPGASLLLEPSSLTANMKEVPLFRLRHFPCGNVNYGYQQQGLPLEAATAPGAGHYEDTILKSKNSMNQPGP
Chain of Cyclin-dependent kinase 16 (Q00536 whole entry): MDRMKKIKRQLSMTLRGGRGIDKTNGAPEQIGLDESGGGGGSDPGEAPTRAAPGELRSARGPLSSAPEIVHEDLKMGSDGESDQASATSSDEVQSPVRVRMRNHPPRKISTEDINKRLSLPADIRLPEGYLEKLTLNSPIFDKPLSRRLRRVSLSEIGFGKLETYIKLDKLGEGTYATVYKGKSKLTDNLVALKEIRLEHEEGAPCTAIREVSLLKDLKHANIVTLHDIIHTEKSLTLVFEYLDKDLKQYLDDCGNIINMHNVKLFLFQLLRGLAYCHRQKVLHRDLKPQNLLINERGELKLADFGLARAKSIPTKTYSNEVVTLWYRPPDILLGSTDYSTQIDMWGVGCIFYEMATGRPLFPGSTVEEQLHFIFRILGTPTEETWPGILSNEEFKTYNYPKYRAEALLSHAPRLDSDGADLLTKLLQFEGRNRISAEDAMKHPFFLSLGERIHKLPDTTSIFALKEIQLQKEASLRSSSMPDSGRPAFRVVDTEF

On to `CCOc1cc(N2CCC(O)CC2)ccc1Nc1ncc2c(n1)N(C)c1ccccc1C(=O)N2C`, for which the Activity in experiment [1] was found to be 29%. The IC50 in [2] and in experiment [3] was above 50 µM in each case. Also, the inhibition in [4] was 32.6%; in [5] it was 17.5%; in [6] it was 13.1%; in experiment [7], 11.2%; in experiment [8], -4.8%; in [10] it was 1.8%. The inhibition at 2 µM in [9] was -8.6%. Further, in the experiment with Mus musculus, the outcome was Active.

Values taken from ChEMBL document CHEMBL5661979, “Pharmacological inhibition of BMK1 suppresses tumor growth through promyelocytic leukemia protein” (Cancer Cell, 2010).
